In series [1] the test system is parental MCF-7 cells. The series can be described thus: MTT anti-proliferation assay in parental MCF-7 cells. As to conditions: Homo sapiens, MCF7, read-out: IC50 of docetaxel in parental MCF-7 cells. The series is classed as cell-based. In short, it runs like this:
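Parental MCF-7 cells were grown in RPMI 1640 with 10% FBS at 37 °C and 5% CO2. About 3000 cells/well were seeded and left 24 h, then exposed to six docetaxel concentrations. MTT read-out was absorbance at 490 nm. IC50 came from non-linear regression (log inhibitor vs normalized response, variable slope).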

For series [2], the system named is MCF-7/1B1 cells. The series is classed as cell-based, human. In short, it runs like this: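 MCF-7/1B1 cells were made by incubating parental MCF-7 with 10 nM TCDD for five days, then seeded at about 3000 cells/well in RPMI 1640/10% FBS for 24 h. Screen: 20 μM docetaxel alone or with 10 μM test compound. […] MTT read at 490 nm. Non-linear regression fit; mean ± SD of three independent measurements; Student's t test.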

Series [3] has as its target T1, recombinant human CYP1B1 (Homo sapiens, UniProt Q16678).
T1 sequence (Q16678 1-543): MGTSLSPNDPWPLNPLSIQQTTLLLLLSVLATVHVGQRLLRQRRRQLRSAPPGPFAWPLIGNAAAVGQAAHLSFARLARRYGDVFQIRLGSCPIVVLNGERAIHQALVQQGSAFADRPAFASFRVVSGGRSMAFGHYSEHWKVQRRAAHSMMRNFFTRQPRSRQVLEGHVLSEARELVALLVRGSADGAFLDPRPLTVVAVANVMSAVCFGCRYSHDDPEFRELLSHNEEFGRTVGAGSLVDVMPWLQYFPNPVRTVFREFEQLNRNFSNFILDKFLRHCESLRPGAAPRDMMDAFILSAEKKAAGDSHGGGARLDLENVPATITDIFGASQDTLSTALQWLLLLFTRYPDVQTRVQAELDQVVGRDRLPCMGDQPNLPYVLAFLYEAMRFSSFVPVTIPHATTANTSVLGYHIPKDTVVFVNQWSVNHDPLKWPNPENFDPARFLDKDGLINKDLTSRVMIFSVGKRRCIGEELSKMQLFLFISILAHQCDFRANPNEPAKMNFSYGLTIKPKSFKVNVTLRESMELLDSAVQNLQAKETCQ
The series can be described thus: EROD assay, recombinant human CYP1B1 inhibition. Format: biochemical. As to conditions: for IC50 ratio 1A1/1B1: selectivity for CYP1B1 over CYP1A1; for IC50 ratio 1A2/1B1: selectivity for CYP1B1 over CYP1A2.

Series [4] relates to CYP1A1. As to conditions: read-out: IC50 CYP1A1; cited from earlier work.
Series [5] addresses T2, CYP1A1 (Homo sapiens, UniProt P04798).
T2 sequence (P04798 1-512): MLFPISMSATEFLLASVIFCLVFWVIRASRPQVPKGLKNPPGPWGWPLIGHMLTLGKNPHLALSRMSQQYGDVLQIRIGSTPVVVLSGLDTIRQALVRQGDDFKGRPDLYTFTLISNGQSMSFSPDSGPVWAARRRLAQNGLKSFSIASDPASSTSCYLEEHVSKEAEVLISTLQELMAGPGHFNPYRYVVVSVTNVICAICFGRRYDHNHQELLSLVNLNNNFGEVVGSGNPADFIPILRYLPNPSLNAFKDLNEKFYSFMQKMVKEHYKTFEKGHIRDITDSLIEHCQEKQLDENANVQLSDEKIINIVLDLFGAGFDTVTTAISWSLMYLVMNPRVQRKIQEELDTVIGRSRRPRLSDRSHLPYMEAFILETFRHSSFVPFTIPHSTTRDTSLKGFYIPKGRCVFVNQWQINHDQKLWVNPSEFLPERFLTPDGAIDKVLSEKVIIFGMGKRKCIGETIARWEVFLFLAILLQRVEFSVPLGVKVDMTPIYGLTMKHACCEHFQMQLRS
Put plainly: EROD assay, recombinant human CYP1A1 inhibition. The series is classed as biochemical. In short, it runs like this:
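Supersomes with P450 reductase. Test compound is taken from 10 mM DMSO stock into Tris–HCl pH 7.4 (final DMSO <1% v/v), at several concentrations. Methanol stop. Resorufin fluorescence read at ex 544/em 590 nm. IC50 from nonlinear regression, log(inhibitor) vs normalized response, variable slope.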

The subject of series [6] is CYP1A2. As to conditions: read-out: IC50 CYP1A2; recombinant human enzyme; cited from earlier work.
For series [7], the target named is T3, CYP1A2 (Homo sapiens, UniProt P05177).
T3 sequence (P05177 2-516 limits assumed): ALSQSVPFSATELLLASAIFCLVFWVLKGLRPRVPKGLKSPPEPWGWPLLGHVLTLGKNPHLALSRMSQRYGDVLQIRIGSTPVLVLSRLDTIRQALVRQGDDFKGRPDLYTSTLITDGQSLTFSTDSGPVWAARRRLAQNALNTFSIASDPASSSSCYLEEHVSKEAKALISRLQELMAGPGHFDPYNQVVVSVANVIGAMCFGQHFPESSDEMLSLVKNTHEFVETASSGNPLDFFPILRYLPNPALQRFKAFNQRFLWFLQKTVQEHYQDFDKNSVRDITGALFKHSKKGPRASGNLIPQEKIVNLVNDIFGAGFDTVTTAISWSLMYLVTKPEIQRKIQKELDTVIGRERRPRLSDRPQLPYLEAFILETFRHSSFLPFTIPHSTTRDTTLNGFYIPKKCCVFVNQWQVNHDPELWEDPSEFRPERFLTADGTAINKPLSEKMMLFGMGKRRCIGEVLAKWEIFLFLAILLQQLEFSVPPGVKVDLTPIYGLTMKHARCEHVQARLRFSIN
The series can be described thus: EROD assay, recombinant human CYP1A2 inhibition. The series is classed as biochemical.

A value given as a limit tells only on which side of the number the result lay.

Turning to `CC(=O)O[C@@]12CO[C@@H]1C[C@H](O)[C@@]1(C)C(=O)[C@H](O)C3=C(C)[C@@H](OC(=O)[C@H](O)[C@@H](NC(=O)OC(C)(C)C)c4ccccc4)C[C@@](O)([C@@H](OC(=O)c4ccccc4)[C@H]21)C3(C)C` [docetaxel, reference compound], the IC50 in series [1] came out at 29500 nM. In addition, in series [2], the “fold resistance of MCF-7/1B1 cells to docetaxel versus parental MCF-7 cells” value is 5 fold.

`COc1cc2c(=O)cc(-c3cccc(Br)c3)[nH]c2c2c(OC)cccc12` [Compound 5e, 2-(3-Bromophenyl)-6,10-dimethoxybenzo[h]quinolin-4(1H)-one]: in series [3], the “IC50 ratio 1A1/1B1” value was 5.5. The “antiproliferative activity of the compound alone” value in series [2] (MCF-7/1B1 cells, varying concentrations, no docetaxel) was “a significant antiproliferative activity was not observed”.

Take `O=c1cc(-c2ccccc2)oc2c1ccc1ccccc12` [ANF, α-Naphthoflavone]: the IC50 in series [4] is 60 nM; in series [5], 62.8 nM; in series [6], […].

With `O=C1CC(c2ccccc2F)Nc2c1ccc1ccccc21` (stereo not drawn) [Compound 1c, 2-(2-Fluorophenyl)-2,3-dihydrobenzo[h]quinolin-4(1H)-one], in series [5], the IC50 was determined as 578 nM. For the same molecule, in series [3], the IC50 worked out at 139 nM, the “IC50 ratio 1A1/1B1” value came out at 4.1 and the “IC50 ratio 1A2/1B1” value turned out to be 7.9. In series [7], the IC50 was determined as 1100 nM.

As for `O=c1c(O)c(-c2ccc(O)cc2)[nH]c2c1ccc1ccccc12` [Compound 3c, 3-Hydroxy-2-(4-hydroxyphenyl)benzo[h]quinolin-4(1H)-one], in series [5], the IC50 came out at 525 nM. In series [3], the IC50 is 142 nM, the “IC50 ratio 1A1/1B1” value worked out at 3.7 and the “IC50 ratio 1A2/1B1” value is above 35.3. For the same molecule, the half-inhibitory concentration (IC50) in series [7] is above 5000 nM.

On to `O=c1c(O)c(-c2ccc(F)cc2)[nH]c2c1ccc1ccccc12` [Compound 3d, 2-(4-Fluorophenyl)-3-hydroxybenzo[h]quinolin-4(1H)-one], for which the IC50 in series [5] came to 334 nM. Also, in series [3], the IC50 came out at 93.3 nM, the “IC50 ratio 1A1/1B1” value is recorded as 3.6 and the “IC50 ratio 1A2/1B1” value is above 53.6. For the same molecule, the IC50 in series [7] is above 5000 nM.

With `COc1cc2c(=O)cc(-c3ccccc3)[nH]c2c2c(OC)cccc12` [Compound 5a, 6,10-Dimethoxy-2-phenylbenzo[h]quinolin-4(1H)-one], the IC50 in series [5] was determined as 12.6 nM. Moreover, in series [3], the IC50 was found to be 16.6 nM, the “IC50 ratio 1A1/1B1” value amounted to 0.8 and the “IC50 ratio 1A2/1B1” value was found to be 8.9. The IC50 in series [7] is 148 nM.

Source of the values: publication PMC9080015 (RSC Advances, 2018).
